Active and inactive are the calls of the source. No cut-off for these calls is given here. Where only a bound is given, the exact number is not on record here.

This note sets out measurements from ChEMBL document CHEMBL1144760, “Oxygenated cembranoids from a Formosan soft coral Sinularia gibberosa” (J Nat Prod, 2008).

The subject of test [1] is RAW264.7. The experiment in a line: Inhibition of LPS-induced iNOS expression in mouse RAW264.7 cells at 10 uM by immunoblot analysis relative to control. Type of test: functional. In short, it runs like this:
(§1)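 Murine RAW 264.7 macrophages were grown in DMEM with 10% heat-inactivated FBS at 37 °C and 5% CO2. Test agent (10 µM) was added 5 min before LPS (0.01 µg/mL), followed by 16 h incubation. Lysates were cleared at 20000g, and equal protein was run on SDS-PAGE and PVDF. Blots used anti-iNOS or anti-COX-2 (1:1000, 180 min RT), ECL, and a β-actin reprobe. Densitometry was expressed relative to LPS-alone (100%), as mean ± SEM, n = 6.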
Background: In western blotting, separated proteins are transferred to a membrane and probed.

Test [2] deals with A549. The experiment in a line: Cytotoxicity against human A549 cells at 20 ug/mL by MTT assay. Particulars: read-out: GI. The test is classed as functional. On the technique in general: Tetrazolium dyes change colour on reduction, which living cells bring about.
Test [3] concerns RAW264.7. Kind of test: Inhibition of LPS-induced COX2 expression in mouse RAW264.7 cells at 10 uM by immunoblot analysis relative to control. The test is classed as functional. In short, it runs like this:
as §1

Test [4] concerns MCF7. Kind of test: Cytotoxicity against human MCF7 cells by MTT assay. Type of test: functional, cell-based.
Test [5] concerns A549. The experiment in a line: Cytotoxicity against human A549 cells by MTT assay. The test is classed as functional, cell-based.
Test [6] concerns MCF7. Kind of test: Cytotoxicity against human MCF7 cells at 20 ug/mL by MTT assay. Particulars: read-out: GI. Type of test: functional.
Test [7] deals with HepG2. The experiment in a line: Cytotoxicity against human HepG2 cells at 20 ug/mL by MTT assay. Type of test: functional. Particulars: read-out: GI.
Test [8] deals with HepG2. Kind of test: Cytotoxicity against human HepG2 cells by MTT assay. The test is classed as functional, cell-based.
The nature of test [9]: Cytotoxicity against human MDA-MB-23 cells by MTT assay. The test is classed as functional, cell-based.
A short description of test [10]: Cytotoxicity against human MDA-MB-23 cells at 0.5 ug/mL by MTT assay. Type of test: functional. Particulars: read-out: GI.
Test [11] concerns A549. The experiment in a line: Cytotoxicity against human A549 cells at 0.5 ug/mL by MTT assay. Particulars: read-out: GI. Type of test: functional.
The test system of test [12] is MCF7. Kind of test: Cytotoxicity against human MCF7 cells at 0.5 ug/mL by MTT assay. The test is classed as functional. Particulars: read-out: GI.
For test [13], the system named is HepG2. Kind of test: Cytotoxicity against human HepG2 cells at 0.5 ug/mL by MTT assay. The test is classed as functional. Particulars: read-out: GI.

The IC50 is the point on the concentration scale where inhibition reaches its midpoint. Low readings indicate greater potency, high ones weaker potency. In test [1], `C/C1=C/C=C(\C(C)C)[C@@H](O)C[C@]2(C)O[C@@H]2CC/C(C)=C/CC1` yielded an iNOS protein level (% of LPS control) at 10 µM of 76.2%. Further, the inhibition of growth at 20 µg/mL stood at 27.2% in test [2], 33.4% in test [6] and 45.5% in [7]. Further, the COX-2 protein level (% of LPS control) at 10 µM in test [3] turned out to be 54%. The IC50 in test [4], in test [5], in test [8] and in [9] was above 20 µg/mL each time.
Regarding `CC(=O)O[C@H]1C2=C(C(C)C)C=C(O2)[C@@H](C)CC/C=C(\C)CC[C@@H]2O[C@]21C` (relative stereo) [GIBBEROSENE A], the concentration for half-maximal inhibition (IC50) in test [4], in test [5], in [8] and in [9] was above 20 µg/mL in each case. Also, the inhibition of growth at 20 µg/mL in test [6] is 41.3%; in test [7], below 20%.
Consider `CC(=O)O[C@H]1C/C(C(C)C)=C/C=C(/C)CC/C=C(\C)CC[C@@H]2O[C@@]12C` (relative stereo) [GIBBEROSENE B], for which the result in [1] and in test [3] was inactive. Besides, the IC50 in [4], in test [5], in [8] and in test [9] was above 20 µg/mL each time. In addition, the inhibition of growth at 20 µg/mL in [6] is 21.5%; in [7] it was 24%.
For `C/C1=C\CC[C@]2(C)O[C@H]2/C=C(\C(C)C)C[C@H](O)[C@]2(C)O[C@H]2CC1` (relative stereo) [GIBBEROSENE C], the IC50 in test [4], in test [5], in test [8] and in [9] was above 20 µg/mL each time.
For the compound `CC(=O)O[C@H]1/C=C(C(C)C)\C=C\[C@@](C)(O)CC/C=C(\C)CC[C@@H]2O[C@@]12C` (relative stereo) [GIBBEROSENE D], the IC50 in test [4], in [5], in test [8] and in test [9] was above 20 µg/mL throughout.
For `CC(=O)O[C@@H]1/C(C)=C/C[C@H](O)/C(C)=C/CC/C(C)=C\C=C(/C(C)C)[C@H]1OC(C)=O` (relative stereo) [GIBBEROSENE E], the values for the inhibition of growth at 20 µg/mL in [2], in test [6] and in test [7] were 25.8%, 21% and 31.3%, respectively. Also, the concentration for half-maximal inhibition (IC50) in test [4], in test [5], in test [8] and in [9] was above 20 µg/mL throughout.
For `CC(=O)O[C@@H]1/C(C)=C/CC/C(C)=C/[C@H](O)C/C(C)=C\C=C(/C(C)C)[C@H]1OC(C)=O` (relative stereo) [GIBBEROSENE F], the IC50 in test [4], in [5], in test [8] and in test [9] was above 20 µg/mL each time.
Take `COc1cccc2c1C(=O)c1c(O)c3c(c(O)c1C2=O)C[C@@](O)(C(=O)CO)C[C@@H]3O[C@H]1C[C@H](N)[C@H](O)[C@H](C)O1` [DOXORUBICIN]: the inhibition of growth at 0.5 µg/mL came to 66.6% in [10], 73.2% in test [11], 51.6% in [12] and 66.9% in [13].
Consider `C/C1=C/C=C(\C(C)C)CC/C(C)=C/C(O)C/C(C)=C/CC1` (stereo unspecified) [GIBBEROSENE G], for which the IC50 in test [4], in test [5], in test [8] and in test [9] was above 20 µg/mL throughout. In addition, in test [7], the inhibition of growth at 20 µg/mL stood at 23.3%.
